# From ChEMBL document CHEMBL5705892, “MK-2206, an allosteric Akt inhibitor, enhances antitumor efficacy by standard chemotherapeutic agents or molecular targeted drugs in vitro and in vivo” (Mol Cancer Ther, 2010)
# Calls of active or inactive are those of the source. The calls are words filed in the database; no cut-off is given here.
# Experiments:
# SK-OV-3 [1] = test: Synergistic antiproliferative activity against lapatinib pretreated human SK-OV-3 cells assessed as combination index at ED75 measured after 72 hrs by celltiter-glo assay; assay type: functional
# A2780 [2] = test: Synergistic antiproliferative activity against human A2780 cells assessed as combination index at ED90 measured after 72 hrs in presence of 5-FU by celltiter-glo assay; assay type: functional
# Outline: (§1)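 Cells were seeded at 2–3 × 10³ per well in RPMI 1640 with 10% FBS. At 24 h, MK-2206 and the partner drug were added simultaneously at constant concentration ratios spanning each agent's IC₅₀, for 72 h. Growth was read as cellular ATP by CellTiter-Glo. CI was taken from median-effect plots of each agent alone and in combination (Chou–Talalay), at ED₅₀, ED₇₅ and ED₉₀.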
# A2780 [3] = test: Synergistic antiproliferative activity against human A2780 cells assessed as combination index at ED75 measured after 72 hrs in presence of doxorubicin by celltiter-glo assay; assay type: functional; outline: as §1
# NCI-H1703 [4] = test: Synergistic antiproliferative activity against human NCI-H1703 cells assessed as combination index at ED25 to ED90 measured after 72 hrs in presence of carboplatin by celltiter-glo assay; assay type: functional
# [5] = molecular target: RAC-alpha serine/threonine-protein kinase (Homo sapiens) (UniProt P31749); test: Inhibition of AKT phosphorylation at S473 residue in human NCI-H661 cells at 3 umol/L measured after 4 to 24 hrs in presence of carboplatin by MSD assay; settings: time 4-24 hrs
# Sequence of RAC-alpha serine/threonine-protein kinase (Homo sapiens) (P31749 whole entry): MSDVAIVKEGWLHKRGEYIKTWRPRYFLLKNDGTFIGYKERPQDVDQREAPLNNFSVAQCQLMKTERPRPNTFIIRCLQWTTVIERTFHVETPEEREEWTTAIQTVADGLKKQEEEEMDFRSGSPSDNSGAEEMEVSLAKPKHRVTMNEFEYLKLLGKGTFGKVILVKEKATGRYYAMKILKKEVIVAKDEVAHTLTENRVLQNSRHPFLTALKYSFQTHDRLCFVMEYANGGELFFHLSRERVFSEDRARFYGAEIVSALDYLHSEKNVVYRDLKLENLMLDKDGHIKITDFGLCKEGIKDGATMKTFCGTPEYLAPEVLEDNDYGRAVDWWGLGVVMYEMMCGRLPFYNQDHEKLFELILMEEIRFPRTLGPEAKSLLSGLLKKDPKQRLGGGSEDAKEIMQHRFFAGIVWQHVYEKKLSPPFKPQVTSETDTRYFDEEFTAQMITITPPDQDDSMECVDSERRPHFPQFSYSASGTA
# Calu-6 = test: Synergistic antiproliferative activity against human Calu-6 cells assessed as combination index at ED90 measured after 72 hrs in presence of erlotinib by celltiter-glo assay; assay type: functional
# Outline: (§2)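 Cells grown in RPMI 1640 with 10% heat-inactivated FBS at 37°C, 5% CO₂. Seeded at 2 to 3 × 10³ per well; drugs added 24 h later. […] Viability read as cellular ATP by CellTiter-Glo. CI calculated by Chou–Talalay from median-effect plots at ED50, ED75 and ED90.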
# NCI-H1703 [6] = test: Induction of apoptosis in human NCI-H1703 cells assessed as fold induction of capsase-3/7 activity measured after 24 to 48 hrs in presence of carboplatin by caspase-glo 3/7 assay; assay type: functional; settings: time 24-48 hrs
# [7] = molecular target: RAC-alpha serine/threonine-protein kinase (Homo sapiens) (UniProt P31749); test: Inhibition of AKT phosphorylation at S473 residue in human HCC70 cells at 1 umol/L measured after 3 to 24 hrs by Western blot analysis; assay type: cell-based; settings: dose 1.0 µmol/L, time 3-24 hrs
# Outline: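 HCC70 cells at ~70% confluence were exposed to 10 µmol/L lapatinib, 1 µmol/L MK-2206, or both, for 0, 3, 6, 12 or 24 h. Lysates were prepared in Triton X-100/Tris buffer (pH 7.5) with protease and phosphatase inhibitors. Immunoblots after SDS-PAGE and nitrocellulose transfer were probed for pAkt and pS6.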
# NCI-H460 [8] = test: Synergistic antiproliferative activity against human NCI-H460 cells assessed as combination index at ED90 measured after 72 hrs in presence of doxorubicin by celltiter-glo assay; assay type: functional
# A2780 [9] = test: Synergistic antiproliferative activity against human A2780 cells assessed as combination index at ED75 measured after 72 hrs in presence of gemcitabine by celltiter-glo assay; assay type: functional; outline: as §1
# NCI-H292 = test: Induction of apoptosis in human NCI-H292 cells assessed as increase in caspase-3/7 activity up to 3 umol/L measured after 48 hrs by caspase-glo 3/7 assay; assay type: functional, cell-based; settings: dose <= 3.0 µmol/L
# Outline: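 Caspase-3/7 activity was measured by Caspase-Glo 3/7 and expressed as fold over DMSO vehicle control. The experiment was done twice.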
# BT-20 = test: Synergistic antiproliferative activity against human BT-20 cells assessed as combination index at ED90 measured after 72 hrs in presence of docetaxel by celltiter-glo assay; assay type: functional; outline: as §2
# NCI-H661 = test: Synergistic antiproliferative activity against human NCI-H661 cells assessed as combination index at ED25 to ED90 measured after 72 hrs in presence of gemcitabine by celltiter-glo assay; assay type: functional
# Mus musculus = test: In vivo inhibition of AKT in human NCI-H292 cells xenografted mouse at 120 mg/kg, po administered as single dose measured after 12 hrs by immunoprecipitation assay; assay type: functional, organism-based
# NCI-H358 = test: Synergistic antiproliferative activity against human NCI-H358 cells assessed as combination index at ED50 measured after 72 hrs in presence of erlotinib by celltiter-glo assay; assay type: functional
# NCI-N87 = test: Synergistic antiproliferative activity against human NCI-N87 cells assessed as combination index at ED50 treated 24 hrs prior to lapatinib and measured after 72 hrs by celltiter-glo assay; assay type: functional; settings: time 96 hrs
# A2780 [10] = test: Cell cycle arrest in human A2780 cells assessed as increase in accumulation of cells at sub-G1 phase measured after 72 hrs in presence of doxorubicin by propidium iodide staining based flow cytometry; assay type: functional
# NCI-H460 [11] = test: Synergistic antiproliferative activity against human NCI-H460 cells assessed as combination index at ED25 to ED90 measured after 72 hrs in presence of gemcitabine by celltiter-glo assay; assay type: functional
# NCI-H460 [12] = test: Synergistic antiproliferative activity against human NCI-H460 cells assessed as combination index at ED75 measured after 72 hrs in presence of doxorubicin by celltiter-glo assay; assay type: functional
# NCI-H1299 = test: Synergistic antiproliferative activity against human NCI-H1299 cells assessed as combination index at ED75 measured after 72 hrs in presence of erlotinib by celltiter-glo assay; assay type: functional
# A2780 [13] = test: Cell cycle arrest in human A2780 cells assessed as increase in accumulation of cells at sub-G1 phase measured after 72 hrs in presence of camptothecin by propidium iodide staining based flow cytometry; assay type: functional
# SK-OV-3 [14] = test: Synergistic antiproliferative activity against human SK-OV-3 cells assessed as combination index at ED50 measured after 96 hrs in presence of lapatinib by celltiter-glo assay; assay type: functional
# HCC70 = test: Synergistic antiproliferative activity against human HCC70 cells assessed as combination index at ED50 measured after 72 hrs in presence of docetaxel by celltiter-glo assay; assay type: functional; outline: as §2
# NCI-H460 [15] = test: Antitumor activity against human NCI-H460 cells xenografted in CD1 nude mouse assessed as reduction in tumor volume at 120 mg/kg, po administered 3 times per week for 2 weeks in presence of gemcitabine by caliper method; assay type: functional, organism-based
# Outline: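 NCI-H460 cells were injected s.c. in Matrigel/PBS into CD1-nude mice (female in the carboplatin study). Mice were randomized at 0.2 cm³, n = 5. Carboplatin was given at 50 mg/kg or gemcitabine at 100 mg/kg, i.v. in saline, on days 0 and 7. MK-2206 (30% Captisol) was given at 120 mg/kg po on days 0, 2, 4, 7, 9, 11. Tumors measured by caliper twice weekly.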
# UMC-11 = test: Synergistic antiproliferative activity against human UMC-11 cells assessed as combination index at ED25 to ED90 measured after 72 hrs in presence of carboplatin by celltiter-glo assay; assay type: functional
# MDA-MB-468 = test: Synergistic antiproliferative activity against lapatinib pretreated human MDA-MB-468 cells assessed as combination index at ED75 measured after 72 hrs by celltiter-glo assay; assay type: functional
compound,measurement,setting,value
Cl.NC1(c2ccc(-c3nc4ccn5c(=O)[nH]nc5c4cc3-c3ccccc3)cc2)CCC1,CI75,SK-OV-3 [1],0.18
same,CI90,A2780 [2],0.53
same,CI75,A2780 [3],0.43
same,CI,NCI-H1703 [4],0.53
same,inhibition,[5],Active
same,CI90,Calu-6,0.13
same,fold change (FC),NCI-H1703 [6],1.3
same,inhibition,[7],Active
same,CI90,NCI-H460 [8],0.17
same,CI75,A2780 [9],0.43
same,Activity,NCI-H292,inactive
same,CI90,BT-20,0.5
same,CI,NCI-H661,0.53
same,inhibition,Mus musculus,Active
same,CI50,NCI-H358,0.44
same,CI50,NCI-N87,0.18
same,Activity,A2780 [10],Dose-Dependent Effect
same,CI,NCI-H460 [11],0.33
same,CI75,NCI-H460 [12],0.18
same,CI75,NCI-H1299,0.31
same,Activity,A2780 [13],Dose-Dependent Effect
same,CI50,SK-OV-3 [14],0.18
same,CI50,HCC70,0.9
same,Activity,NCI-H460 [15],Active
same,CI,UMC-11,1.36
same,CI75,MDA-MB-468,0.18
